RGS4 inh = human RGS4 inhibition; HEK293 M3R/RGS4 inducible, Fluo-4 calcium flux; stronger effect = higher value; triggered by carbachol at its EC20; B-score at 10 µM; 310,000 tested, 0.45% active;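 active = B-score, a plate-corrected calcium signal, over three deviations above library mean, with baseline fluorescence within five deviations of library mean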;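 note: RGS4 expression induced by doxycycline in cells with stable M3 receptor; B-score is computed from the integrated fluorescence ratio over baseline after carbachol; higher B-score means a larger calcium signal and so more RGS4 inhibition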
Target sequence (P49798 whole entry, looked up): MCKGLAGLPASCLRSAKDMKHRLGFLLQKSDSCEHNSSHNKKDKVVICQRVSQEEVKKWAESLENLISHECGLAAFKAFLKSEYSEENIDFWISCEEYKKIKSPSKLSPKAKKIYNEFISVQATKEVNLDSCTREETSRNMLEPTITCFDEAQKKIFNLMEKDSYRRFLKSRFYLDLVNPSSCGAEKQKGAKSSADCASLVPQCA
RGS4 act = potentiators or activators of RGS4; B-score at 10 µM; HEK293 M3R/inducible RGS4, carbachol calcium flux Fluo4; stronger effect = lower value; 310,000 tested, 0.92% active;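 active = B-score of the integrated calcium signal more than 4 SD below the library mean, with starting fluorescence not abnormally high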;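 note: negative B-score means reduced calcium response which marks RGS4 activation or potentiation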
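Material: Inducible-RGS4 HEK293 cells carrying M3 receptor; also added: carbachol at ECmax as muscarinic agonist stimulus; incubation: compound preincubation 20 min at room temperature before agonist; signal: Fluo4-AM (2 µM) calcium-flux fluorescence, kinetic read; measure: integrated calcium ratio converted to B score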
MrgX1 antag = blocks BAM8-22 activation of human MrgX1 receptor; B-score at 10 µM; MRGX1-HEK293 calcium flux, Fluo-4, BAM8-22 antagonism; stronger effect = lower value; Q96LB2; 310,000 tested, 1.3% active;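 active = calcium-response B-score plate-corrected more than 3 library SD below zero, starting fluorescence within 5 deviations, no agonist response on first addition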;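 note: peak minus trough fluorescence over baseline after final BAM8-22 challenge near maximal dose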
Target sequence (Q96LB2 whole entry, looked up): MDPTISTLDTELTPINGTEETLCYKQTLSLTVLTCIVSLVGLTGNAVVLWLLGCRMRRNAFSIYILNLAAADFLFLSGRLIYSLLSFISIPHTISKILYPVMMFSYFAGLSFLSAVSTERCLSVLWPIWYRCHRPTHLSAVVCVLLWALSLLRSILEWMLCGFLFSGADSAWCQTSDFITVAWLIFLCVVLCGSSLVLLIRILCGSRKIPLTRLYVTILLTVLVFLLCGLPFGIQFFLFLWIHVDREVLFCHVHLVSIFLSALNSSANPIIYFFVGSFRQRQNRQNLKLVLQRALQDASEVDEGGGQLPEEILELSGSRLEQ
MrgX1 PAM = allosterically activates human MrgX1 receptor signaling; Q96LB2; B-score at 10 µM; 310,000 tested, 0.63% active; MrgX1-HEK293, Fluo-4 calcium flux, FDSS; stronger effect = higher value; AID 588675;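 active = plate-corrected calcium response at least 3 library SD above typical, normal starting fluorescence, not activating the receptor alone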;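 note: compound read alongside a low EC10 to EC30 dose of BAM8-22 agonist; peak minus trough fluorescence over baseline measured at the second addition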
MrgX1 agonist = activates human MrgX1 receptor signaling; MrgX1-HEK293 cells, Fluo-4 calcium fluorescence, agonist mode; stronger effect = higher value; Q96LB2; B-score at 10 µM; 310,000 tested, 0.44% active;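 active = calcium response B-score plate-corrected fluorescence ratio at least 3 library SD, with starting fluorescence B-score inside 5 SD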
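Test system: Stable human MrgX1 HEK293 cell line | Schedule: Overnight plating before 1 h dye loading | Read-out basis: Baseline-normalised fluorescence change ratio, B-scored | Detection: Kinetic calcium dye fluorescence, Fluo-4 NW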
PHOSPHO1 block = blocks human PHOSPHO1 phosphatase activity; Q8TCT1; AID 1565; inhibition, % at 13.3 µM; 290,000 tested, 1.1% active; recombinant PHOSPHO1, absorbance phosphatase assay; in the data active = inhibition above about 60%
Of the large screens only hits and unclear results are named; the others gave an inactive call. Rows were chosen to be rich in hits. Some 4.5% of all compounds tested hit in one or more screens of this group.

COC(=O)c1sc(SC)c(S(=O)(=O)C(C)C)c1N/N=C(\C#N)C(=O)c1ccccc1	none
OC(CC#CCN1CCCCC1)(c1ccccc1)c1ccccc1	RGS4 act -7.5
CCCc1nnc(NC(=O)CCC(=O)N2CCN(Cc3cc(Cl)ccc3OC)CC2)s1	none
Cc1ccc(-c2ccc(/C=C(\C#N)C(=O)Nc3cc(C)nn3-c3ccccc3)o2)cc1	RGS4 act -8.6
COc1cccc(OC)c1C(=O)Nc1cccc(-n2cnnn2)c1	PHOSPHO1 block 72
COC1=C(Nc2ccc(C)cc2)C(=O)c2ccccc2C1=O	MrgX1 PAM 17.1
Clc1ccc2nc(COc3ccccc3)[nH]c2c1	none
O=C(Nc1ccc(C(F)(F)F)cc1)C1CCN(S(=O)(=O)c2ccc(N3CCCC3=O)cc2)CC1	none
Cc1ccc(C2=CC(c3ccccc3)n3ncnc3N2)cc1 (stereo not drawn)	none (no result: PHOSPHO1 block)
CCCCC[C@H](O)/C=C/[C@H]1[C@H](O)CC(=O)[C@@H]1CCCCCCC(=O)O	RGS4 inh 6.4, MrgX1 agonist 30 (no result: PHOSPHO1 block)
CC(=O)Nc1sc2c(c1C(c1ccccc1Cl)N1CCN(CCO)CC1)CCCC2 (stereo not drawn)	RGS4 act -7.51
O=C(NC1CCCCC1)C1COc2ccccc2O1 (stereo not drawn)	RGS4 act -7.6 (no result: PHOSPHO1 block)
Cc1nn(-c2ccc(F)cc2)c(Cl)c1/C=C/C(=O)OCC(=O)Nc1ccc(F)cc1F	none
Cc1ccsc1C1C=C(c2cccc(Br)c2)Nc2ncnn21 (stereo not drawn)	PHOSPHO1 block 62
Fc1ccc2[nH]c3c(N4CCN(C5CCCCC5)CC4)ncnc3c2c1	RGS4 act -7.62
CCN(CC)CCCn1c(=S)[nH]c2cc(OC)c(OC)cc2c1=O	none
Cc1ccc(OCCC(=O)OCC(=O)Nc2cc(C)nn2-c2ccccc2)cc1	none
Cc1ccc(NC(=O)/C(Cl)=C/c2ccccc2)cc1C	MrgX1 PAM 8.96
CCOC(=O)NC(=O)COC(=O)CNC(=O)c1ccc(OCC)c(OCC)c1	MrgX1 PAM 8.9
CCCCn1c(SCC(=O)NC(C)CC)nc2ccc(N3CCOCC3)cc2c1=O (stereo not drawn)	PHOSPHO1 block 60.5
Cc1cc(C(=O)CSc2nnc(-c3ccc(F)cc3)o2)c(C)n1CC1COc2ccccc2O1 (stereo not drawn)	PHOSPHO1 block 91
OCCC1CN(Cc2ccc3cc(Cl)ccc3n2)CCN1Cc1ccsc1 (stereo not drawn)	none
CC(=O)N/C(=C\c1ccccc1)C(=O)OC(C)C(=O)NCc1ccccc1 (stereo not drawn)	none (no result: PHOSPHO1 block)
Nc1ccc2c(c1)OC1(CCCC1)O2	none
O=C(CSc1nnc(-c2ccco2)o1)NC(=O)C1COc2ccccc2O1 (stereo not drawn)	none
CC(C)c1ccc(NC(=O)CSc2nc(=O)n(CCN3CCOCC3)c3c2CCC3)cc1	none (no result: PHOSPHO1 block)
COc1ccc(OC)c(NC(=O)c2cccc(NC(=O)c3ccccc3C(=O)O)c2)c1	none
CCN1CCN(C(=O)c2ccc(COc3cccc(Cl)c3)o2)CC1	none
COc1ccc(C(=O)c2c(C)c3cc(C)ccc3n2CC(O)CN2CCOCC2)cc1 (stereo not drawn)	none
CC1(c2ccccc2)NC(=S)N2C1NC(=S)N2c1ccccc1 (stereo not drawn)	PHOSPHO1 block 61
Cc1cc(C(=O)N2CCCC(Nc3ccc(C(C)C)cc3)C2)nn1C (stereo not drawn)	none
Cn1cccc1C(=O)/C(C#N)=C/c1ccc(F)cc1	MrgX1 agonist 35
O=C(COC(=O)c1ccccc1Br)Nc1ccccc1F	none
O=C1OC(c2ccc(F)cc2)=C/C1=C\c1ccc([N+](=O)[O-])o1	MrgX1 antag -7.8
Cc1cc(C(=O)COC(=O)Cc2n[nH]c(=O)c3ccccc23)c(C)n1-c1cccc(C(F)(F)F)c1	none
COc1ccc(-c2nc[nH]c2[N+](=O)[O-])cc1	none
O=C(COC(=O)Cc1c(Cl)cccc1Cl)NCCC1=CCCCC1	none
COc1ccc(S(N)(=O)=O)cc1C(=O)NCCCN1CCN(c2cccc(Cl)c2)CC1	PHOSPHO1 block 66
CN(C)S(=O)(=O)c1cccc(NC(=O)c2ccccc2OCc2ccc(F)cc2)c1	none
CCOC(=O)c1ccc(-n2c(N)c(C(=O)NCC3CCCO3)sc2=S)cc1 (stereo not drawn)	PHOSPHO1 block 76
O=C1CC2(CCN(C(=O)c3ccc(F)cc3)CC2)Oc2ccccc21	none (no result: PHOSPHO1 block)
O=C(NCCc1cccc(F)c1)C1CCN(S(=O)(=O)c2ccccc2)CC1	none
CCCNC(=O)c1ccc2c(c1)nc(C)n2-c1cccc(Cl)c1	RGS4 act -7.5
CN1C(=O)/C(=C/c2ccccc2OCc2ccc(F)cc2)N(C)C1=S	RGS4 act -9.6, MrgX1 antag -5.2
O=C(C[n+]1cccc(Br)c1)c1ccccc1	none
Cc1nc(N)ncc1C(=O)Nc1ccccc1	none
O=C(NC(=S)NCCCN1CCOCC1)c1cccc2ccccc12	none
COc1ccc(-n2c(C)nn(CCOc3ccccc3)c2=O)cc1	none
O=C(CCOc1ccccc1)Nc1ccccc1[N+](=O)[O-]	MrgX1 antag -5.4
O=C(Cn1ncc2c3ccccc3n(Cc3ccc(F)cc3)c2c1=O)N1CCN(c2ncccn2)CC1	MrgX1 antag -8.1
O=C(CN1C(=O)NC2(CCCC2)C1=O)N1CCN(c2cccc(C(F)(F)F)c2)CC1	none (no result: PHOSPHO1 block)
CC(=O)N(C)c1ccc(NC(=O)/C=C/c2ccccc2Cl)cc1	PHOSPHO1 block 95
CCc1ccccc1NC(=S)N1N=CCC1c1ccccc1 (stereo not drawn)	MrgX1 agonist 37.4
O=c1[nH]c2ccc(Cl)cc2c(-c2ccccc2)c1N1CCOCC1	PHOSPHO1 block 70
COc1ccc(CCNC(=O)C(=O)NCC2OCCN2S(=O)(=O)c2cccs2)cc1 (stereo not drawn)	none
CCn1c(COc2ccccc2C)nnc1SCC(=O)CC(=O)Nc1ccccc1OC	none
CC(C)Cn1c(=O)c(C(=O)Nc2ccncc2)c(O)c2ccccc21	RGS4 act -8.92 (no result: PHOSPHO1 block)
COc1ccc(N=CC2=C(Nc3ccc(OC)cc3)c3c(C)nn(-c4ccccn4)c3CC2)cc1	none (no result: RGS4 inh, RGS4 act, PHOSPHO1 block)
N/N=C(/Cc1nc2ccccc2[nH]1)c1ccc([N+](=O)[O-])cc1	none
CCOC(=O)c1c(NC(=O)CSc2nc3nc(C)cc(C)n3n2)sc(CC)c1C	none
O=C(CN1C(=O)NC2(CCSC2)C1=O)N1CCN(c2ccc(F)cc2)CC1 (stereo not drawn)	PHOSPHO1 block 99.0
CCN1CCN(Cc2c3ccccc3cc3ccccc23)CC1	none
COc1ccc(NC(=S)Nc2ccc(OC)cc2OC)c(OC)c1	PHOSPHO1 block 64
CC[N+](C)(CC)CCC/C(=N/O)C(O)(c1ccccc1)c1ccccc1	RGS4 act -9.7
COC(=O)c1ccc(-c2sc3nc(N4CCOCC4)c4c(c3c2N)CCCC4)o1	RGS4 act -8.8, MrgX1 PAM 17
O=c1ccn([C@H]2C[C@H](O)[C@@H](CO)O2)c(=O)[nH]1	MrgX1 antag -6.8 (no result: PHOSPHO1 block)
O=C(N/N=C/c1ccc(N2CCOCC2)cc1)c1ccccc1OCCOc1ccccc1	RGS4 act -7.1
CC(=O)Nc1nnc(CCN2CCCCC2)s1	none

Compound activity as filed in PubChem.
